Measurements: ChEMBL document CHEMBL3826910, “Discovery of 3-(5'-Substituted)-Benzimidazole-5-(1-(3,5-dichloropyridin-4-yl)ethoxy)-1H-indazoles as Potent Fibroblast Growth Factor Receptor Inhibitors: Design, Synthesis, and Biological Evaluation” (J Med Chem, 2016)

How the values were obtained:
NCI-H1581 [1] = assay: Antiproliferative activity against FGFR1-amplified human NCI-H1581 cells after 72 hrs by CCK8/MTT assay; type: functional, cell-based; details: NCI-H1581, 72 h
[2] = target: Fibroblast growth factor receptor 1 (Homo sapiens, UniProt P11362); assay: Inhibition of recombinant human FGFR1 using poly (Glu, Tyr) 4:1 as substrate after 60 mins by ELISA
[3] = target: Vascular endothelial growth factor receptor 2 (Homo sapiens, UniProt P35968); assay: Inhibition of recombinant human VEGFR2 using poly (Glu, Tyr) 4:1 as substrate after 60 mins by ELISA
[4] = Cmax in Sprague-Dawley rat at 5 mg/kg, po; type: ADME, organism-based; design: dose 5 mg/kg, route oral; details: in vivo
Summary of the method: (§1)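 Male SD rats (n = 3) dosed orally by gavage at 5 mg/kg as a suspension in 0.5% CMC-Na. Quantified by LC-MS/MS. An IV arm (1 mg/kg) was run in parallel.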

[5] = Tmax in Sprague-Dawley rat at 5 mg/kg, po; type: ADME, organism-based; details: in vivo; summary of the method: as §1
[6] = Oral bioavailability in Sprague-Dawley rat at 5 mg/kg; type: ADME, organism-based; details: in vivo; summary of the method: as §1
[7] = Volume of distribution at steady state in Sprague-Dawley rat at 1 mg/kg, iv; type: ADME, organism-based; details: in vivo, read-out: Vdss
[8] = Half life in Sprague-Dawley rat at 1 mg/kg, iv; type: ADME, organism-based; details: in vivo
[9] = AUC (0 to infinity) in Sprague-Dawley rat at 1 mg/kg, iv; type: ADME, organism-based; design: dose 1 mg/kg, time infinity, route intravenous; details: in vivo
[10] = Cmax in Sprague-Dawley rat at 1 mg/kg, iv; type: ADME, organism-based; design: dose 1 mg/kg, route intravenous; details: in vivo
[11] = Clearance in Sprague-Dawley rat at 1 mg/kg, iv; type: ADME, organism-based; details: in vivo
[12] = AUC (0 to infinity) in Sprague-Dawley rat at 5 mg/kg, po; type: ADME, organism-based; design: dose 5 mg/kg, route oral, time infinity; details: in vivo; summary of the method: as §1
cells [13] = details: Homo sapiens, RT-112, 72 h
cells [14] = details: Homo sapiens, KG-1, 72 h
cells [15] = details: Homo sapiens, SNU-16, 72 h
NCI-H1581 [16] = assay: Antitumor activity against human NCI-H1581 cells xenografted in nude mouse assessed as tumor growth inhibition at 20 mg/kg administered as qd for 21 days measured on day 21 post last dose relative to vehicle-treated control; type: functional; details: NCI-H1581, 504 h, read-out: TGI

Sequence of Fibroblast growth factor receptor 1 (P11362 whole entry): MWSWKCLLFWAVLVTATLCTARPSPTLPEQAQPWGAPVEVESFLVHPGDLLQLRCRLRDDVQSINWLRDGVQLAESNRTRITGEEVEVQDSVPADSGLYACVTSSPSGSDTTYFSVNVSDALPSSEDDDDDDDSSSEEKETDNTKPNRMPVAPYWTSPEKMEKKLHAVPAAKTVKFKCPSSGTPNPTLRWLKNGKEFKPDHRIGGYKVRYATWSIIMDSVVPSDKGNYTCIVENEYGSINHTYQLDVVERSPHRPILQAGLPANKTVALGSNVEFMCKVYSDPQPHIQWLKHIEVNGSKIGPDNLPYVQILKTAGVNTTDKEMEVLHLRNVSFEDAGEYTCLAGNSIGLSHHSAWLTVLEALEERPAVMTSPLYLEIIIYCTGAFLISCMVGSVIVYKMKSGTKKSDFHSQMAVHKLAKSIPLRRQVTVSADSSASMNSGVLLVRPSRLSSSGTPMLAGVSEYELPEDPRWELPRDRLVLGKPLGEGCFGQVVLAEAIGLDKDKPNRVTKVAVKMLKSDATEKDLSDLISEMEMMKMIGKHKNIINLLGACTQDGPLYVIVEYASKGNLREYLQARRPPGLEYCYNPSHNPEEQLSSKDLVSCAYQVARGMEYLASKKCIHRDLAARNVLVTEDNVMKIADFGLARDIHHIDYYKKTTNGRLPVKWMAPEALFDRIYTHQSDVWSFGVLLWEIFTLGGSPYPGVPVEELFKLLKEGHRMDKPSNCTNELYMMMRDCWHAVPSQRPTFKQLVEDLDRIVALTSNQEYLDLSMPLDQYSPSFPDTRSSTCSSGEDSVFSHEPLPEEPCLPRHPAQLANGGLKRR
Sequence of Vascular endothelial growth factor receptor 2 (P35968 whole entry): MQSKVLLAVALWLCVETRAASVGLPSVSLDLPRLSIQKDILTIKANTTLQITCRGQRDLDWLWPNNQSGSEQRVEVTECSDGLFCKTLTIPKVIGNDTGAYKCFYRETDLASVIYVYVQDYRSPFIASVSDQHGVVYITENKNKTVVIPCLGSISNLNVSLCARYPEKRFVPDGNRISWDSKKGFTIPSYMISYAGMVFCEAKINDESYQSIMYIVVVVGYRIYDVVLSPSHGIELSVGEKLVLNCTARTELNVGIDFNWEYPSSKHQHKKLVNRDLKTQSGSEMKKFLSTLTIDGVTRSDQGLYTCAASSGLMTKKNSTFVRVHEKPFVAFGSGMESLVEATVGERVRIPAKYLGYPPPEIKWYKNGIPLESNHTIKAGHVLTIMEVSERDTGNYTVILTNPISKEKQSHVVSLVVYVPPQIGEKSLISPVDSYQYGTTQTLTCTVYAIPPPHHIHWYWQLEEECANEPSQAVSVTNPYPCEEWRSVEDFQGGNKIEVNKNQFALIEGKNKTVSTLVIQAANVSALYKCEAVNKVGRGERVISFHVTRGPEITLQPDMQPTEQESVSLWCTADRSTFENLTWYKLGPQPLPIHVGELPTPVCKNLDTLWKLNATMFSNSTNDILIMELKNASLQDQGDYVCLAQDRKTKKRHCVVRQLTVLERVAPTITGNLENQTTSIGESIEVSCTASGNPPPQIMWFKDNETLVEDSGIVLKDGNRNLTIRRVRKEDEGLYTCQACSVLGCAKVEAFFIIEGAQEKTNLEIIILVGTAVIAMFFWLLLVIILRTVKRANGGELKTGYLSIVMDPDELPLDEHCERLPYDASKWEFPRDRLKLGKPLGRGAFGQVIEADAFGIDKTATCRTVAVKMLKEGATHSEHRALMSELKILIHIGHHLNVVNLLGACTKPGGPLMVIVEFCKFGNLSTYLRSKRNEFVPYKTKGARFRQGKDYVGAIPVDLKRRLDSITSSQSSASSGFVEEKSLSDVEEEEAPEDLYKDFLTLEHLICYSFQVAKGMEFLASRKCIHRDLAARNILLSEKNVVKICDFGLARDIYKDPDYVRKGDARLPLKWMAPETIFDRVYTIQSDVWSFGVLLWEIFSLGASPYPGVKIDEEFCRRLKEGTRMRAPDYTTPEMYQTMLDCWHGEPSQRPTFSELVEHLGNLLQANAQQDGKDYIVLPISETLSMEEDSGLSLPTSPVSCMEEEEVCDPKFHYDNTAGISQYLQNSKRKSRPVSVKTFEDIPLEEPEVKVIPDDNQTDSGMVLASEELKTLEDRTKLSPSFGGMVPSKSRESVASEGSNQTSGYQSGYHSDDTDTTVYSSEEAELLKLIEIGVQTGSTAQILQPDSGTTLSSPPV

Compound | IC50 (NCI-H1581 [1]) [µM] | also measured
Fc1ccc2c(-c3nc4cc(N5CCC(N6CCCCC6)CC5)ccc4[nH]3)[nH]nc2c1 | 0.749 | IC50 [2]: 0.0203 µM; IC50 [3]: 0.0164 µM
C[C@H](Oc1ccc2[nH]nc(-c3nc4cc(CCO)ccc4[nH]3)c2c1)c1c(Cl)cncc1Cl | > 0.1 | 
C[C@H](Oc1ccc2[nH]nc(-c3nc4cc(N5CCN(C)CC5)ccc4[nH]3)c2c1)c1c(Cl)cncc1Cl | 0.13 | IC50 [2]: 0.0094 µM
c1ccc(COc2ccc3[nH]nc(-c4nc5cc(N6CCCCC6)ccc5[nH]4)c3c2)nc1 | 1.23 | 
Cc1ccc2[nH]c(-c3n[nH]c4ccc(OC(C)c5c(Cl)cncc5Cl)cc34)nc2c1 (stereo not drawn) | 0.922 | 
Cc1cccc2[nH]c(-c3n[nH]c4ccc(OC(C)c5c(Cl)cncc5Cl)cc34)nc12 (stereo not drawn) | > 10 | 
CC(Oc1ccc2[nH]nc(-c3nc4cc(N5CCCN(C)CC5)ccc4[nH]3)c2c1)c1c(Cl)cncc1Cl (stereo not drawn) | 0.0081 | 
CC(Oc1ccc2[nH]nc(-c3nc4cc(N5CCCCC5)ccc4[nH]3)c2c1)c1c(Cl)ccnc1Cl (stereo not drawn) | 0.0308 | 
CC(Oc1ccc2[nH]nc(-c3nc4c(N5CCCCC5)cccc4[nH]3)c2c1)c1c(Cl)cncc1Cl (stereo not drawn) |  | IC50 [2]: > 1 µM
CC(Oc1ccc2[nH]nc(-c3cc4ccccc4[nH]3)c2c1)c1c(Cl)cncc1Cl (stereo not drawn) | 0.817 | 
Clc1cncc(Cl)c1COc1ccc2[nH]nc(-c3nc4cc(N5CCCCC5)ccc4[nH]3)c2c1 | 0.159 | 
CC(Oc1ccc2[nH]nc(-c3nc4cc(F)ccc4[nH]3)c2c1)c1c(Cl)cncc1Cl (stereo not drawn) | 0.582 | 
COc1ccc2[nH]c(-c3n[nH]c4ccc(OC(C)c5c(Cl)cncc5Cl)cc34)nc2c1 (stereo not drawn) | 0.315 | 
c1cncc(COc2ccc3[nH]nc(-c4nc5cc(N6CCCCC6)ccc5[nH]4)c3c2)c1 | 1.86 | 
CC(Oc1ccc2[nH]nc(-c3nc4ccccc4o3)c2c1)c1c(Cl)cncc1Cl (stereo not drawn) | 3.04 | 
Clc1cnccc1COc1ccc2[nH]nc(-c3nc4cc(N5CCCCC5)ccc4[nH]3)c2c1 | 3.07 | 
CC(Oc1ccc2[nH]nc(-c3nc4ccccc4s3)c2c1)c1c(Cl)cncc1Cl (stereo not drawn) | > 10 | 
CCC(Oc1ccc2[nH]nc(-c3nc4cc(N5CCCCC5)ccc4[nH]3)c2c1)c1c(Cl)cncc1Cl (stereo not drawn) | 0.38 | 
CC(Oc1ccc2[nH]nc(-c3nc4ccccc4[nH]3)c2c1)c1c(Cl)cncc1Cl (stereo not drawn) | 0.403 | 
c1cc(COc2ccc3[nH]nc(-c4nc5cc(N6CCCCC6)ccc5[nH]4)c3c2)ccn1 | 5.02 | 
CC(Oc1ccc2[nH]nc(-c3nc4cc(N5CCC(N6CCCCC6)CC5)ccc4[nH]3)c2c1)c1c(Cl)cncc1Cl (stereo not drawn) | 0.0103 | 
CC(Oc1ccc2[nH]nc(-c3nc4cc(N5CCCCC5)ccc4[nH]3)c2c1)c1c(Cl)cncc1Cl (stereo not drawn) | 0.0141 | 
COc1cc(CCc2cc(NC(=O)c3ccc(N4C[C@@H](C)N[C@@H](C)C4)cc3)n[nH]2)cc(OC)c1 [FEXAGRATINIB] | 0.0921 | IC50 (cells [13]): 0.0884 µM; IC50 (cells [14]): 0.0064 µM; IC50 (cells [15]): 0.0134 µM; inhibition in vivo at 20 mg/kg (NCI-H1581 [16]): 73.9%

The next lines start with results.

IC50 (NCI-H1581 [1]) [µM] | Compound | also measured
0.0022 | CC(Oc1ccc2[nH]nc(-c3nc4cc(N5CCOCC5)ccc4[nH]3)c2c1)c1c(Cl)cncc1Cl (stereo not drawn) | 
0.0016 | CC(Oc1ccc2[nH]nc(-c3nc4cc(C5CCN(C)CC5)ccc4[nH]3)c2c1)c1c(Cl)cncc1Cl (stereo not drawn) | IC50 [3]: 0.0078 µM
0.0014 | C[C@@H](Oc1ccc2[nH]nc(-c3nc4cc(CCO)ccc4[nH]3)c2c1)c1c(Cl)cncc1Cl | Cmax [4]: 195 ng/mL; Tmax [5]: 0.8 h; bioavailability [6]: 22%; Vd [7]: 17.6 L/kg; half-life [8]: 7.3 h; AUC(0-inf) [9]: 582 ng·h/mL; Cmax [10]: 735 ng/mL; clearance [11]: 28.3 mL/min/kg; AUC(0-inf) [12]: 664 ng·h/mL
< 0.0005 | C[C@@H](Oc1ccc2[nH]nc(/C=C/c3cnn(CCO)c3)c2c1)c1c(Cl)cncc1Cl [LY-2874455] | IC50 [3]: 0.0058 µM
0.0012 | COCCNc1ccc2[nH]c(-c3n[nH]c4ccc(OC(C)c5c(Cl)cncc5Cl)cc34)nc2c1 (stereo not drawn) | 
0.0008 | CC(Oc1ccc2[nH]nc(-c3nc4cc(N(C)C(=O)CN(C)C)ccc4[nH]3)c2c1)c1c(Cl)cncc1Cl (stereo not drawn) | IC50 [3]: 0.0025 µM
0.0019 | CC(Oc1ccc2[nH]nc(-c3nc4cc(N5C[C@@H](C)N[C@@H](C)C5)ccc4[nH]3)c2c1)c1c(Cl)cncc1Cl (stereo partly drawn) | IC50 [3]: 0.009 µM
0.0059 | CCN1CCN(c2ccc3[nH]c(-c4n[nH]c5ccc(OC(C)c6c(Cl)cncc6Cl)cc45)nc3c2)CC1 (stereo not drawn) | 
0.0011 | CC(Oc1ccc2[nH]nc(-c3nc4cc(NCCN(C)C)ccc4[nH]3)c2c1)c1c(Cl)cncc1Cl (stereo not drawn) | 
0.001 | CC(Oc1ccc2[nH]nc(-c3nc4cc(N5CCN(C)CC5)ccc4[nH]3)c2c1)c1c(Cl)cncc1Cl (stereo not drawn) | IC50 [2]: 0.001 µM; IC50 [3]: 0.008 µM
0.0055 | CNc1ccc2[nH]c(-c3n[nH]c4ccc(OC(C)c5c(Cl)cncc5Cl)cc34)nc2c1 (stereo not drawn) | 
0.0033 | CC(Oc1ccc2[nH]nc(-c3nc4cc(CCO)ccc4[nH]3)c2c1)c1c(Cl)cncc1Cl (stereo not drawn) | IC50 [3]: 0.0126 µM
